Bioassay records: PubChem, The Scripps Research Institute Molecular Screening Center
Most compounds without a hit are left out; they make up all but 2% or so of the library.
TCR CD3 inh: blocks the human TCR-CD3 interaction; TAMRA-labeled TCR probe fluorescence, biochemical; inhibition, % at 9.4 µM; AID 651800; 360,000 tested, 0.37% active; in the data active = inhibition above about 19%;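 also: recombinant mutant TCR 2C K166C tagged with TAMRA read by polarization; 0% = receptor in buffer alone and 100% = receptor with positive control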
PAD4 inh: PAD4 (human) enzyme inhibition | recombinant PAD4, RCA probe fluorescence polarization | inhibition, % at 6.36 µM | 330,000 tested, 0.41% active | AID 485272;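 active = percent inhibition above a cutoff equal to the mean of all tested compounds plus 3 SD, cut at about 15% in these data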;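 also: 0% = PAD4 with RCA probe and DMSO and 100% = probe without PAD4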
HTRA1 inhibitor: inhibitors of human serine peptidase HTRA1; inhibition, % at 5.96 µM; AID 504803; Q92743; recombinant HTRA1, FP-rhodamine activity-based probe, fluorescence polarization; 340,000 tested, 0.5% active; in the data active = inhibition above about 36%;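 also: 0% = enzyme with DMSO and 100% = wells lacking enzyme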
ABHD4 inh: inhibits mouse alpha/beta hydrolase domain 4 | Q8VD66 | purified mABHD4, FP-Rh probe fluorescence polarization | inhibition, % at 8.92 µM | 370,000 tested, 0.54% active;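 active = inhibition exceeding the mean over every tested compound plus 3 SD, cut at about 30% in these data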;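 also: 0% = plate median of compound wells and 100% = S159A mutant with DMSO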
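assay system = mABHD4 protein | compound dosing = single nominal dose of 8.92 µM, 0.89% DMSO final | read-out basis = percent inhibition of probe binding, normalized to plate controls | schedule = Enzyme–compound pre-incubation 45 min, then probe 60 min, both 25 °C | detection = fluorescence polarization, excitation 525 nm, emission 598 nm, BODIPY TMR filters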
SIAE inh: human SIAE inhibition, primary screen; Q9HAT2; SIAE FP-Rh probe binding, fluorescence polarization; AID 1053197; inhibition, % at 9.66 µM; 370,000 tested, 0.69% active;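 active = inhibition above a cutoff: mean of compounds within the control limits plus 3 SD of those, cut at about 17% in these data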;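 also: 0% = plate median of compound wells and 100% = probe without SIAE protein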
Target sequence (Q9HAT2 whole entry, looked up): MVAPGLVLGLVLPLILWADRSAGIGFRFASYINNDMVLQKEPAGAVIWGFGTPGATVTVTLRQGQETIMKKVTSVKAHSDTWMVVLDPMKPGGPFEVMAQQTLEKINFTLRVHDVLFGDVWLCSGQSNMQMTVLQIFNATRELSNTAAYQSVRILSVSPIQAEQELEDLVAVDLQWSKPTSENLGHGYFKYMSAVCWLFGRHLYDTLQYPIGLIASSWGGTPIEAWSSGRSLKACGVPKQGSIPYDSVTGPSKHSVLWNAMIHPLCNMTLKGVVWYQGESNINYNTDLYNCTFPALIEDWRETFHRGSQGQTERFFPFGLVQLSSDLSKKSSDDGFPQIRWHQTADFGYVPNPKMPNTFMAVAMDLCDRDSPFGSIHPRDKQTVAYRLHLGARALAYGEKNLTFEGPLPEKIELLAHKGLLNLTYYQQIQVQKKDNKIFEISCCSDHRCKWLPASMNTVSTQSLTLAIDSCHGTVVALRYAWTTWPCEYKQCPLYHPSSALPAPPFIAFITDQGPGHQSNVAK
TDP2 absorb: TDP2 (human) inhibition, absorbance primary screen; O95551; recombinant TDP2, T5PNP hydrolysis, p-nitrophenol absorbance 415 nm; inhibition, % at 12.8 µM; 370,000 tested, 0.34% active; AID 720702;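 active = inhibition above the mean of all tested compounds plus 3 SD, set per campaign, cut at about 25% in these data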;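 also: 0% = DMSO with enzyme and 100% = buffer with substrate but no TDP2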
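Incubation: 2 h at 37 °C; Test system: recombinant human TDP2; Quantity: enzyme 120 nM; Read-out basis: percent inhibition; Medium: 50 mM Tris-HCl pH 7.5 with Mg2+, KCl, DTT, BSA; Repeats: single replicate; Compound: 12.8 µM single point, 1% DMSO; Signal: epi absorbance; Reagent: 5 mM T5PNP chromogenic substrate; Benchmarks: no-enzyme high, DMSO-plus-enzyme low.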
SIAE inh conf: confirmation of human SIAE inhibitors | shares compounds with SIAE inh | SIAE FP-Rh activity-based probe, fluorescence polarization | inhibition, % at 9.66 µM | 2,300 tested, 13% active;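 active = mean inhibition of the replicates above the hit cutoff set in the primary screen, cut at about 17% in these data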;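 also: 0% = SIAE with DMSO and probe and 100% = probe without SIAE; inhibitors lower polarization as more probe stays unbound to SIAE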
Numbers without * were called inactive; . = no result given.

SMILES	TCR CD3 inh	PAD4 inh	HTRA1 inhibitor	ABHD4 inh	SIAE inh	TDP2 absorb	SIAE inh conf
COc1ccc(Cl)cc1N1C(=O)CN(Cc2cc(OC)c(OC)c(OC)c2)C1=S	1	0	4	1	-1	-7	.
CC1=C(C)CS(=O)N(S(=O)(=O)c2ccccc2)C1 (centres undefined)	5	1	-5	-4	-7	-8	.
CC1CCN(c2ccc(/C=N/n3nnnc3N)cc2[N+](=O)[O-])CC1	-2	0	1	5	0	-22	.
COc1cc(/C=N/NC(=O)c2ccc(N)cc2)ccc1OC(=O)c1cccc(C)c1	1	.	-29	5	22*	-3	-2
COc1ccc(Nc2ncnc3sc(-c4ccccc4)cc23)cc1	-9	-4	-20	1	33*	-8	1
NNc1cc([N+](=O)[O-])cc2c1C(=O)N(Cc1ccccc1)S2=O (centres undefined)	-1	0	20	15	4	-1	.
Fc1cc(F)c2nc(Nc3nc4cc5c(cc4s3)OCO5)sc2c1	7	-3	2	2	25*	10	85*
Cc1ccccc1NC(=O)CSc1nnc(-c2ccco2)n1N	2	-7	-2	2	-6	-4	.
COc1ccc(C(=O)C2CCN(c3ncnc4sccc34)CC2)cc1	.	.	.	-2	0	4	.
COc1ccc(C(=O)NC(=S)Nc2cccc3cc(O)ccc23)cc1OC	-3	1	-13	4	28*	-2	6
COC(=O)C1=C(C(C)=O)C(c2ccc(C)cc2)n2nnnc2N1 (centres undefined)	9	0	5	7	10	-2	.
Cc1ccc(NC(=S)N/N=C/c2c(C)[nH]c3ccccc23)cc1	3	2	32	18	38*	2	38*
CC(NC(=O)C12CC3CC(CC(O)(C3)C1)C2)c1ccccc1 (centres undefined)	-2	0	3	2	3	-14	.
CC1=C(C(=O)N2CCOCC2)CC(CC(=O)NCc2cccc3ccccc23)C(=O)N1Cc1ccc(C(C)(C)C)cc1 (centres undefined)	-1	.	.	1	-2	0	.
COc1cc2[nH]c(=S)nc(NCCCOC(C)C)c2cc1OC	-1	-1	3	3	24*	6	-4
O=C(O)c1cn(-c2ccc(F)c(F)c2)c2c(F)c(F)c(F)c(F)c2c1=O	6	1	-5	2	20*	6	2
CNC(=O)COC(=O)C1CCN(S(=O)(=O)c2ccc3c(c2)OCCO3)CC1	-10	6	-5	1	0	10	.
COc1ccc(NC(=O)CSc2nnc(Cn3cnc4ccccc43)o2)cc1	-4	-3	8	-2	18*	-4	0
O=C(Nc1ccc(F)cc1)Nc1csc2ccccc12	-6	-3	.	-11	17	4	.
Cc1cccc(NC(=O)CN(CC2CCCO2)C(=O)c2cc3ccccc3o2)c1C (centres undefined)	-6	.	-10	-12	-6	-11	.
O=C1C(Cl)=C(N2CCCCC2)C(=O)N1c1ccccc1Cl	0	-2	-8	5	14	-11	.
Cc1cc(N/N=C/c2ccc(O)c(C)c2O)nc(-c2ccccc2O)n1	3	3	19	-22	36*	-5	2
O=C1CCC[C@H]2C[C@H](NCc3ccc(Cl)c(C(F)(F)F)c3)CC[C@]23CCCN13	.	.	.	6	4	1	.
Oc1ccc(/C=N/Nc2ncnc3nc[nH]c23)cc1	3	-3	4	2	18*	-2	-2
COC(=O)c1cn(-c2ccc(F)cc2)c(=O)c2ccccc12	0	0	-2	3	18*	5	6
SMILES	TCR CD3 inh	PAD4 inh	HTRA1 inhibitor	ABHD4 inh	SIAE inh	TDP2 absorb	SIAE inh conf
Cc1[nH]nc2c1C(c1ccc(-c3ccc(Cl)cc3)o1)C(C#N)=C(N)O2 (centres undefined)	3	-3	0	4	18*	3	-3
COc1ccc(-c2oc3c(OC)c(OC)c(OC)c(O)c3c(=O)c2OC)cc1OC	11	0	18	1	7	-4	.
Cc1cccc(NC(=O)CN2CCN(C(=O)C(C)Oc3ccc(C#N)cc3)CC2)c1C (centres undefined)	6	3	2	-1	20*	-1	6
COc1ccc(C(=O)c2[nH]c(N)c(C(=O)NCCc3c[nH]c4ccccc34)c2-c2ccc(Cl)cc2)cc1	-2	.	.	20	10	-2	.
Cc1cc(C)c(NC(=O)COC(=O)C2=COCCO2)c(C)c1	5	.	2	-2	6	-9	.
COc1ccc2c(c1OC)C(=O)N1N=C(c3ccc(-c4ccccc4)cc3)CC21 (centres undefined)	0	-4	2	6	2	0	.
Cc1c(CCNC=O)cc(C)c2c3c(oc12)CCCC3	-1	.	-19	-1	89*	2	5
COc1cc(C(=O)N2CCN(C)C(C)C2)ccc1OC1CCN(C(C)=O)CC1 (centres undefined)	0	-6	4	4	6	-1	.
CCc1cccc2c(N=O)c(O)[nH]c12	2	-2	13	-2	21*	7	15
CC(=O)Nc1ccc(S(=O)(=O)N2CCCC3CCCCC32)cc1 (centres undefined)	-4	2	-7	-7	22*	6	-3
COc1ccc(C(=O)Nc2cc(C)on2)cc1S(=O)(=O)N1CC(c2ccccc2)CC1=O (centres undefined)	-5	-1	.	4	-6	-4	.
CCC(=O)NC(c1cccs1)c1cc(Cl)c2ccccc2c1O (centres undefined)	5	-6	-33	-13	2	6	.
Cc1ccc(NC(=Nc2ccc(Br)cc2)N2CCOCC2)cc1C	-4	-3	-3	0	18*	-10	-2
COc1ccccc1NC(=O)Nc1nc(CC(=O)Nc2ccc(N(C)C)cc2)cs1	-1	2	21	24	27*	-4	0
Cn1ccc2ccc(-c3ccc4c(c3)[C@]3(CCC[C@@H](OCc5ccccc5)[C@@H]3NC(=O)CCc3ccccc3)C(=O)N4Cc3ccccc3)cc21	.	.	.	-6	-4	10	.
Cc1[nH]c2ccccc2c1/C=N/n1cnnc1	4	-4	-1	-6	6	4	.
O=C(NCc1ccco1)c1cccc(Nc2nc3ccc(Br)cc3[nH]2)c1	1	-2	6	7	41*	3	11
C=CCN1[C@H](C)COc2cccc(F)c2S1(=O)=O	.	.	.	-11	-1	-18	.
CCOC(=O)[C@]12CCC=C1N(Cc1ccco1)C(=O)[C@H](CC(=O)NCC13CC4CC(CC(C4)C1)C3)C2	1	.	.	2	-1	6	.
COc1cc(NC(C)CCCNC(C)C)c2ncccc2c1OC (centres undefined)	2	.	6	16	9	16	.
CCC(=O)OCC(=O)Nc1cc([N+](=O)[O-])ccc1Cl	4	3	7	-1	-3	8	.
